Measured values from different studies.
Lines come from different studies, so protocols differ.
Target: Mitogen-activated protein kinase 15 (MAPK15, Homo sapiens, UniProt Q8TD08)
One construct used (Q8TD08 1-544): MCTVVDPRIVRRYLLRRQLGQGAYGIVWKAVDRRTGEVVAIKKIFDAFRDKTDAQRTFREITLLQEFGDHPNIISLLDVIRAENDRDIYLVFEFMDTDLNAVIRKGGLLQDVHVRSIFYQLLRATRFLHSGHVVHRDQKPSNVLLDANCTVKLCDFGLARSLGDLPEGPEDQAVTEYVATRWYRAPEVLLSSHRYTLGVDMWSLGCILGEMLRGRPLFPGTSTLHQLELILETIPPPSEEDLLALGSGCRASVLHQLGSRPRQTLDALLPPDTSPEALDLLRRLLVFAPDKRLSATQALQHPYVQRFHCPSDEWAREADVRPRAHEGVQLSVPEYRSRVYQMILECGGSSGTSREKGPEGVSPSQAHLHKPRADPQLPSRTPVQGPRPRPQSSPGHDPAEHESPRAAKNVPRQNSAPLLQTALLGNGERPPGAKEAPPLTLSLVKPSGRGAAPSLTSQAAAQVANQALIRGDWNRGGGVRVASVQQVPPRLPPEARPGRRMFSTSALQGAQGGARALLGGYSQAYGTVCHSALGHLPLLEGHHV

Structure (SMILES)	test	setting	measurement	value
Cn1cnc(Br)c1C1=CN(c2ncnc3[nH]cnc23)CCS1	enzyme activity, inhibitor, radiometric	50 nM	inhibition	17.1%
O=C(Nc1cccnn1)N1CCC(=Cc2cccc(Oc3ccc(C(F)(F)F)cn3)c2)CC1	cell-free assay, competition with immobilised ligand	1 µM	remaining binding	83%
COc1cc(Nc2cnc(C#N)c(O[C@H](C)CN(C)C)n2)ncc1-c1cnn(C)c1	enzyme activity, inhibitor, radiometric	1 µM	remaining activity	101%
Cn1c(=O)n(-c2ccc(C(C)(C)C#N)cc2)c2c3cc(-c4cnc5ccccc5c4)ccc3ncc21	enzyme activity, inhibitor	10 µM	remaining activity	94%
Cc1nccc(COC(=O)N2C[C@@H]3[C@@H](CNC(=O)c4ccc5[nH]nnc5c4)[C@@H]3C2)n1	cell-free assay, competition with immobilised ligand	1 µM	remaining binding	100%
CC(C)(C)c1nc2c(s1)c1nc(N)ncc1c1ccc(NS(=O)(=O)c3c(F)cccc3F)c(F)c12	enzyme activity, inhibitor, radiometric	1 µM	remaining activity	81%
Nc1nc(NC2CCCCC2)sc1C(=O)c1ccccc1	enzyme activity, inhibitor	10 µM	remaining activity	18%
O=C(Nc1cnn(-c2csc(C(=O)NC3COC3)c2)c1)Nc1ccccc1Cl	enzyme activity, inhibitor	5 µM	remaining activity	140%
FC(F)(F)Oc1cccc(-c2cnc3ccc(-c4ccncc4)nn23)c1	enzyme activity, inhibitor, radiometric	1 µM	activity vs control	29%
CO[C@@H](C)c1c(Nc2ccc([C@@H](N(C)C(=O)C3CCS(=O)(=O)CC3)C(F)(F)F)cc2)cnc2cc(Cl)nn12	cell-free assay, competition with immobilised ligand	1 µM	remaining binding	81%
Cc1ccc(C(=O)Nc2ccc(CN3CCN(C)CC3)c(C(F)(F)F)c2)cc1C#Cc1cnc2cccnn12	enzyme activity, inhibitor	23.5 nM	remaining activity	77%
C[C@@]1(Cc2ccc(C#N)cc2)C(=O)N(c2cc(Cl)cc(Cl)c2)c2ncc(C(=O)NC3(c4nc(C5CCC5)no4)CC3)n21	cell-free assay, competition with immobilised ligand	1 µM	remaining binding	100%
Nc1nc(Nc2ccccc2)sc1C(=O)c1c(F)cccc1F	enzyme activity, inhibitor	10 µM	remaining activity	14%
Nc1nc(Nc2ccc(S(N)(=O)=O)cc2)sc1C(=O)c1ccccc1[N+](=O)[O-]	enzyme activity, inhibitor	0.1 µM	inhibition	73 to 75%
